Measured values reported in ChEMBL document CHEMBL1124913, “Aqua[1-(2,6-dichloro-4-hydroxyphenyl)-2- phenylethylenediamine](sulfato)platinum-(II) complexes with variable substituents in the 2-phenyl ring. 1. Synthesis and antitumor and estrogenic properties” (J Med Chem, 1990).
Values joined by “and” are separate entries in the source; they are usually repeats but may differ in a detail not shown here. Equal values may be shown once.

Columns and labels:
P388 [1] = assay: In vivo for antitumor effect on P388 Leukemia of the CDF1 mouse at dose 40 uM/kg administered intraperitoneally; assay type: functional, organism-based
Procedure, shortened: (§1)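 P388 leukemia was passaged in female DBA/2 mice. Female CDF1 mice (18–22 g) received 1×10^6 cells ip in PBS on day 0. Groups of six (ten for solvent control) were dosed ip with aqueous solutions on days 1, 5 and 9. Median survival time = X + Y/2, with X and Y the first days reaching N/2 and N/2 + 1 deaths. %T/C = treated/control median survival ×100.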

[2] = biological target: T1, Estrogen receptor (Mus musculus) (UniProt O08537+P19785); assay: (§2) Administered subcutaneously on three consecutive days at a dose of 10 uM /Kg.; assay type: functional
Procedure, shortened: (§3)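 Immature female NMRI mice, 19 days old, in groups of six. Compounds were dissolved in water and given as 0.1 mL sc on days 1, 2 and 3; controls got vehicle and standards got estrone 0.4 μg. Animals were killed 24 h after the last dose. Uteri were fixed in Bouin solution, dried at 100 °C for 18 h and weighed. E = [uterine dry weight (mg)/body weight (g)]100, and estrogenic effect = (E_T − E_V)/(E_S − E_V)100.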

P388 [3] = assay: In vivo for antitumor effect on P388 Leukemia of the CDF1 and median survival time of the animals in days was reported at a concentration of 10 uM/Kg; assay type: functional, organism-based; details: Mus musculus; procedure, shortened: as §1
P388 [4] = assay: In vivo for antitumor effect on P388 Leukemia of the CDF1 and median survival time of the animals in days was reported at a concentration of 40 uM/Kg; assay type: functional, organism-based; details: Mus musculus; procedure, shortened: as §1
[5] = biological target: T1, Estrogen receptor (Mus musculus); assay: (§4) Administered subcutaneously on three consecutive days at a dose of 100 uM /Kg.; assay type: functional; procedure, shortened: as §3
P388 [6] = assay: In vivo for antitumor effect on P388 Leukemia of the CDF1 mouse at dose 20 uM/kg administered intraperitoneally; assay type: functional, organism-based; procedure, shortened: as §1
Mus musculus [7] = assay: Ratio of median survival time of tested group to that of control group of animals was reported at a concentration of 40 uM/Kg; assay type: functional, organism-based; procedure, shortened: as §1
Mus musculus [8] = assay: Ratio of median survival time of tested group to that of control group of animals was reported at a concentration of 10 uM/Kg; assay type: functional, organism-based; procedure, shortened: as §1
[9] = biological target: T1, Estrogen receptor (Mus musculus); assay: as §2; assay type: functional; procedure, shortened: as §3; remark: listed apart in the source
[10] = biological target: T1, Estrogen receptor (Mus musculus); assay: Administered subcutaneously on three consecutive days at a dose of 1000 uM /Kg.; assay type: functional; procedure, shortened: as §3
P388 [11] = assay: In vivo for antitumor effect on P388 Leukemia of the CDF1 and median survival time of the animals in days was reported at a concentration of 20 uM/Kg; assay type: functional, organism-based; details: Mus musculus; procedure, shortened: as §1
Mus musculus [12] = assay: Ratio of median survival time of tested group to that of control group of animals was reported at a concentration of 20 uM/Kg; assay type: functional, organism-based; procedure, shortened: as §1
[13] = biological target: T1, Estrogen receptor (Mus musculus); assay: as §4; assay type: functional; procedure, shortened: as §3; remark: listed apart in the source
P388 [14] = assay: In vivo for antitumor effect on P388 Leukemia of the CDF1 mouse at dose 10 uM/kg administered intraperitoneally; assay type: functional, organism-based; procedure, shortened: as §1
P388 [15] = assay: In vivo antitumor effect on P388 Leukemia in CDF1 mice, median survival time in days at 10 uM/kg; assay type: functional, organism-based; details: Mus musculus; procedure, shortened: as §1
[16] = biological target: T1, Estrogen receptor (Mus musculus); assay: Administered subcutaneously on three consecutive days at a dose of 1000 uM /Kg; assay type: functional; procedure, shortened: as §3
P388 [17] = assay: In vivo for antitumor effect on P388 Leukemia of the CDF1, and median survival time of the animals in days was reported at a concentration of 40 uM/Kg; assay type: functional, organism-based; details: Mus musculus; procedure, shortened: as §1
[18] = biological target: T1, Estrogen receptor (Mus musculus); assay: Estrogenic effect on subcutaneous 10 uM/kg dose for 3 days; assay type: functional; procedure, shortened: as §3
[19] = biological target: T1, Estrogen receptor (Mus musculus); assay: Estrogenic effect on subcutaneous 100 uM/kg dose for 3 days; assay type: functional; procedure, shortened: as §3
P388 [20] = assay: In vivo antitumor effect on P388 Leukemia in CDF1 mice, median survival time in days at 20 umol/kg; assay type: functional, organism-based; details: Mus musculus; procedure, shortened: as §1
[21] = biological target: T1, Estrogen receptor (Mus musculus); assay: Estrogenic effect on subcutaneous 1000 umol/kg dose for 3 days; assay type: functional; procedure, shortened: as §3
Mus musculus [22] = assay: Ratio of median survival time of tested group to control group at 5 umol/kg; assay type: functional, organism-based; procedure, shortened: as §1
P388 [23] = assay: In vivo antitumor effect on P388 Leukemia in CDF1 mice, median survival time in days at 5 umol/kg; assay type: functional, organism-based; details: Mus musculus; procedure, shortened: as §1
P388 [24] = assay: In vivo antitumor effect on P388 Leukemia in CDF1 mice at 5 umol/kg intraperitoneal dose; assay type: functional, organism-based; details: Mus musculus; procedure, shortened: as §1

Substance	T-C (P388 [1])	Estrogenic effect [2]	MST (P388 [3])	MST (P388 [4])	Estrogenic effect [5]	T-C (P388 [6])	T/C (Mus musculus [7])	T/C (Mus musculus [8])	Estrogenic effect [9]	Estrogenic effect [10]	MST (P388 [11])	T/C (Mus musculus [12])	Estrogenic effect [13] [%]	T-C (P388 [14])	MST (P388 [15])	Estrogenic effect [16] [%]	MST (P388 [17])	further results
Aqua [threo-1-(-2-fluoro-4-hydroxyhenyl)-2-(2,6-dichloro-4-hydroxyphenyl) ethylenediamine](sulfato) platinum (II)	-3.8 g and -2.4 g	9 and 11	14 and 12	15.5 and 14	11 and 13	-2.2 g and -1.2 g	172% and 155%	155% and 133%	1% and 0%	20 and 52	15 and 14	166% and 155%						
Aqua[erythro-1-(-3-hydroxyhenyl)-2-(2,6-dichloro-4-hydroxyphenyl) ethylenediamine](sulfato) platinum (II)(erythro-4-Ptso4)	-4.6 g and -2.6 g		14	15.5		-1.7 g and -1.9 g		156% and 163%	0%	19 and 32	14.5 and 13.5	161% and 169%	0	-0.9 g and -1.5 g	13	0	8	
Aqua[threo-1-(-2-chloro-4-hydroxyhenyl)-2-(2,6-dichloro-4-hydroxyphenyl) ethylenediamine](sulfato) platinum (II)(threo-9-Ptso4)	-2.9 g and -1.9 g	9 and 11	11.5	14	21 and 22	-1.8 g and -1.2 g	161% and 155%		39%	86 and 91	13	155% and 144%	141	-1.8 g and -2.4 g	14	117	14.5	Estrogenic effect [18]: 10%; Estrogenic effect [19]: 14%; MST (P388 [20]): 14; Estrogenic effect [21]: 35%
CISPLATIN																		T/C (Mus musculus [22]): 238%; MST (P388 [23]): 19; T-C (P388 [24]): -3.8 g
